# According to ChEMBL document CHEMBL3414507, “Design, synthesis, biological evaluation and preliminary mechanism study of novel benzothiazole derivatives bearing indole-based moiety as potent antitumor agents” (Eur J Med Chem, 2015):
# Values joined by “and” are separate entries in the source; they are usually repeats but may differ in a detail not shown here. Equal values may be shown once.
# Columns and labels:
# HT-29 [1] = assay: Cytotoxicity against human HT-29 cells after 72 hrs by MTT assay; assay type: functional, cell-based
# Outline: (§1)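 MTT assay on HT29, H460, A549 and MDA-MB-231 cells with oncrasin-1 and PAC-1 as positive controls; IC50 from three independent experiments.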
# [2] = Cytotoxicity against human H460 cells after 72 hrs by MTT assay; assay type: functional, cell-based; details: NCI-H460, 72 h; outline: as §1
# MDA-MB-231 = assay: Cytotoxicity against human MDA-MB-231 cells after 72 hrs by MTT assay; assay type: functional, cell-based; details: MDA-MB-231, 72 h; outline: as §1
# A549 = assay: Cytotoxicity against human A549 cells after 72 hrs by MTT assay; assay type: functional, cell-based; details: A549, 72 h; outline: as §1
# Caspase-3 (Homo sapiens) = biological target: T1, Caspase-3 (Homo sapiens) (UniProt P42574); assay: Activation of procaspase-3 (unknown origin) using Ac-DEVD-pNa as substrate at 10 uM after 2 hrs by spectrophotometry
# T1 sequence (whole entry): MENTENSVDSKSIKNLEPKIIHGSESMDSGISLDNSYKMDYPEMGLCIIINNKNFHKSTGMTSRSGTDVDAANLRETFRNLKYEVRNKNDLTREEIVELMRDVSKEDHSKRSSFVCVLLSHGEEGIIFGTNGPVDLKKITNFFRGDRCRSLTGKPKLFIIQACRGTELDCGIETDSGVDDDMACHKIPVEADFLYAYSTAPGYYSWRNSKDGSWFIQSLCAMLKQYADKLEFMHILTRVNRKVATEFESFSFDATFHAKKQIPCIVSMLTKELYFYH
# [3] = biological target: Vascular endothelial growth factor receptor 2 (Homo sapiens) (UniProt P35968); assay: Inhibition of KDR (unknown origin) at 10 uM after 30 mins by HTRF method
# [4] = biological target: Receptor-type tyrosine-protein kinase FLT3 (Homo sapiens) (UniProt P36888); assay: Inhibition of FLT3 (unknown origin) at 10 uM after 30 mins by HTRF method
# [5] = biological target: Platelet-derived growth factor receptor beta (Homo sapiens) (UniProt P09619); assay: Inhibition of PDGFR-beta (unknown origin) at 10 uM after 30 mins by HTRF method
# Tubulin (Homo sapiens) = Tubulin (Homo sapiens) (UniProt P68371+Q9H4B7+P0DPH7+P68366+Q13509+Q71U36+P04350+Q3ZCM7+P07437+P68363+Q9BQE3+Q6PEY2+Q13885+Q9BVA1+Q9BUF5); assay: Inhibition of tubulin (unknown origin) at 10 uM measured for 20 mins by turbidity method; assay type: protein-complex assay
# HT-29 [6] = assay: Cell cycle arrest in human HT-29 cells assessed as accumulation at G0/G1 phase AT 10 uM after 48 hrs by propidium iodide staining-based assay (reference value: 54.11%); assay type: functional
# Sequence of Receptor-type tyrosine-protein kinase FLT3 (Homo sapiens) (P36888 whole entry): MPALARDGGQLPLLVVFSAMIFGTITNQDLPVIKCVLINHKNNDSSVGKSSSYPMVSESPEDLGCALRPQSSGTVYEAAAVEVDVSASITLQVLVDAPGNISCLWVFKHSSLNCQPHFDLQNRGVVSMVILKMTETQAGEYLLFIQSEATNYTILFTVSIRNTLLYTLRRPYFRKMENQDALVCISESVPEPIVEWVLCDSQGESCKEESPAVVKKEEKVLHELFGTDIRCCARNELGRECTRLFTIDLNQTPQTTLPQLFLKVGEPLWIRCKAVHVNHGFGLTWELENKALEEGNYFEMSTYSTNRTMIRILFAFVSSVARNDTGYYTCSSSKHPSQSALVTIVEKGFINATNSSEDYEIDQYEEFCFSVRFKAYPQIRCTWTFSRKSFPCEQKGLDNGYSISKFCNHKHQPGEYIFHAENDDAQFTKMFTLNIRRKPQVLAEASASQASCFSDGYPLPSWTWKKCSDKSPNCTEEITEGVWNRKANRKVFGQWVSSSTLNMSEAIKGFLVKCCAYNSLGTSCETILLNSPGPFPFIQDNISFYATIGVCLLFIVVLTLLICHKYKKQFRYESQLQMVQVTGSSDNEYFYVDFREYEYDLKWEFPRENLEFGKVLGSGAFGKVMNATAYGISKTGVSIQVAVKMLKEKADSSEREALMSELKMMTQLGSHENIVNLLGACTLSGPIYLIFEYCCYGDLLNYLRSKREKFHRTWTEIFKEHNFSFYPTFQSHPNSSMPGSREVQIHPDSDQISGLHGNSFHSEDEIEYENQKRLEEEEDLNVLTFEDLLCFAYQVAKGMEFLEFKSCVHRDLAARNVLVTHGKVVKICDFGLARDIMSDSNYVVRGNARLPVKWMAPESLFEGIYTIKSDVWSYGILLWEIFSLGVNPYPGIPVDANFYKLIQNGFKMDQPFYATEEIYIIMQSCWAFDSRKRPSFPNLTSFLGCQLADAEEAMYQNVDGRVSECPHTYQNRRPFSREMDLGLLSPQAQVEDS
# Sequence of Platelet-derived growth factor receptor beta (Homo sapiens) (P09619 whole entry): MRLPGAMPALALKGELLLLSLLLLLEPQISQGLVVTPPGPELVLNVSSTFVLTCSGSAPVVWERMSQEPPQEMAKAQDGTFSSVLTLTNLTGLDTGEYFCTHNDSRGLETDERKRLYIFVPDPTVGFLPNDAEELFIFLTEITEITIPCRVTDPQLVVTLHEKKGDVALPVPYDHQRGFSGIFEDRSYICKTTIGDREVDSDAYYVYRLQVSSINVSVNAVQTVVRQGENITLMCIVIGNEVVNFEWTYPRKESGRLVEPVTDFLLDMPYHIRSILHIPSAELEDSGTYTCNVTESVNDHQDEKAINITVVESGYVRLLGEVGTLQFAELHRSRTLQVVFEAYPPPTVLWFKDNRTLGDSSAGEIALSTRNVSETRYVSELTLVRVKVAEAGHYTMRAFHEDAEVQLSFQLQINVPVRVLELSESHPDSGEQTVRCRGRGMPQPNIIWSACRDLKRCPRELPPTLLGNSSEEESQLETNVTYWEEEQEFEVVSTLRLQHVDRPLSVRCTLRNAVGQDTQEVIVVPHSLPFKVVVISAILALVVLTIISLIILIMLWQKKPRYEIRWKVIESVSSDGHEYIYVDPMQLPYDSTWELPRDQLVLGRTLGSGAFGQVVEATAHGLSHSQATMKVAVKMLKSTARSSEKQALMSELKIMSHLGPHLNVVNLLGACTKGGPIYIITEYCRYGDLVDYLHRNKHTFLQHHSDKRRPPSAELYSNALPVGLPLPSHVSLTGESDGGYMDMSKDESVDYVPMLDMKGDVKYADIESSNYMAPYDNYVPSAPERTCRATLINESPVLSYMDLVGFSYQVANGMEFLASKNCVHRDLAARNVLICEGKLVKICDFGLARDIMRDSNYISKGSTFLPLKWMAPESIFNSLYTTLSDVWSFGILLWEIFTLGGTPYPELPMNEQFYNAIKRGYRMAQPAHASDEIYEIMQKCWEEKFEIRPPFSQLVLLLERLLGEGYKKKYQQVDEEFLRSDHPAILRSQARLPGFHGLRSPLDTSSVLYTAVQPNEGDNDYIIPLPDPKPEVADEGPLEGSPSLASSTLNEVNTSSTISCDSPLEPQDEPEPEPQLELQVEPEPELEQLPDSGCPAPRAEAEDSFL
# Sequence of Vascular endothelial growth factor receptor 2 (Homo sapiens) (P35968 whole entry): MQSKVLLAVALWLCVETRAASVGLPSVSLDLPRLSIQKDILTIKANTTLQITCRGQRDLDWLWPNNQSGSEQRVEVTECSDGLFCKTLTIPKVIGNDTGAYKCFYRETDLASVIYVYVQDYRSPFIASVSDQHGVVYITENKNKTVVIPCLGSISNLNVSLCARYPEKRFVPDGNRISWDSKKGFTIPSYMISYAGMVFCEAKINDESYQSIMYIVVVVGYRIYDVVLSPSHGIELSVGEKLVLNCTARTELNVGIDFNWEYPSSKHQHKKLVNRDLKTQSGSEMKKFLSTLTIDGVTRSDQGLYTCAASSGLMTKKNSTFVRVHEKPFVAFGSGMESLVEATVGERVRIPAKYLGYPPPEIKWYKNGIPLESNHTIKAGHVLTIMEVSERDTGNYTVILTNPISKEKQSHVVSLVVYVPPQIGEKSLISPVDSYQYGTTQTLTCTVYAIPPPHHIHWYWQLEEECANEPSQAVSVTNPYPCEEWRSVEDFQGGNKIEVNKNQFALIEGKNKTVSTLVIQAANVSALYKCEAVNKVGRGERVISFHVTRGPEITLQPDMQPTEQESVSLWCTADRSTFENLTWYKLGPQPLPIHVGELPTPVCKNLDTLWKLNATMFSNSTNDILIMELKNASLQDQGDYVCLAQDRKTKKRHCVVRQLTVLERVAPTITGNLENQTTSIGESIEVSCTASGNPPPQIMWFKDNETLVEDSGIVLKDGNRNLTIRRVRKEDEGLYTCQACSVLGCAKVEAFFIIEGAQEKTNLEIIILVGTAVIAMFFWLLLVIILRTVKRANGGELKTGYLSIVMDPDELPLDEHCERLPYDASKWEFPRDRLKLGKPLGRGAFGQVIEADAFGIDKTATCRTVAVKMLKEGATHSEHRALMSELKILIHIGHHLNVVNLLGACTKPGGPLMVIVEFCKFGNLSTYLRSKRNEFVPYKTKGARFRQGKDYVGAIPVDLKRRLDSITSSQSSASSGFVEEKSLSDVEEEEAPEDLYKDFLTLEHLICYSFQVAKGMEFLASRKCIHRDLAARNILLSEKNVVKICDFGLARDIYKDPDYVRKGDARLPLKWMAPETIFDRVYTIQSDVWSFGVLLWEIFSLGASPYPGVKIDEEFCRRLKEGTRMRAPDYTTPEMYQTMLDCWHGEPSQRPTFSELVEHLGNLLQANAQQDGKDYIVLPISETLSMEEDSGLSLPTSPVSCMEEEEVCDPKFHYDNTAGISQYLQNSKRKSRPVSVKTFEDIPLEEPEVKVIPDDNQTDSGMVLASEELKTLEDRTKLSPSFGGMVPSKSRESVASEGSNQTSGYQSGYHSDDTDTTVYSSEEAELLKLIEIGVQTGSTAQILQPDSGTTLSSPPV
SMILES,IC50 (HT-29 [1]; ht-29),IC50 [2],IC50 (MDA-MB-231),IC50 (A549),"IC50 (HT-29 [1]; Homo sapiens, HT-29, 72 h)",Activity (Caspase-3 (Homo sapiens)),inhibition [3],inhibition [4],inhibition [5],inhibition (Tubulin (Homo sapiens)),Activity (HT-29 [6])
CCN(CC)Cc1ccc2nc(NC(=O)N/N=C/c3cn(Cc4ccc(Cl)c(Cl)c4)c4ccccc34)sc2c1,0.63 µM and 6.2 µM,610 nM,4490 nM,1470 nM,,,,,,,
CC1CCN(Cc2ccc3nc(NC(=O)N/N=C/c4cn(Cc5ccc(C(C)(C)C)cc5)c5ccccc45)sc3c2)CC1,1.5 µM and 5.75 µM,3370 nM,3880 nM,3710 nM,,,,,,,
CC1CCN(Cc2ccc3nc(NC(=O)N/N=C/c4cn(Cc5cccc(Cl)c5)c5ccccc45)sc3c2)CC1,0.73 µM and 6.14 µM,280 nM,2110 nM,2810 nM,,,,,,,
CCN(CC)Cc1ccc2nc(NC(=O)N/N=C/c3cn(Cc4ccccc4)c4ccccc34)sc2c1,,450 nM,1470 nM,3330 nM,,,,,,,
CN(C)Cc1ccc2nc(NC(=O)N/N=C/c3cn(Cc4ccc(Cl)cc4Cl)c4ccccc34)sc2c1,,950 nM,1410 nM,2000 nM,,,,,,,
O=Cc1cn(Cc2ccc(Cl)cc2)c2ccccc12,,850 nM,26100 nM,2480 nM,1.71 µM,,,,,,
CN(C)Cc1ccc2nc(NC(=O)N/N=C3\C(=O)Nc4ccc(F)cc43)sc2c1,0.97 µM and 6.01 µM,1550 nM,,2310 nM,,9.1%,3.7%,34.1%,2.2%,,
Cc1ccc(Cn2cc(/C=N/NC(=O)Nc3nc4ccc(CN(C)C)cc4s3)c3ccccc32)cc1,,200 nM,1220 nM,1600 nM,,,,,,,
CCN(CC)Cc1ccc2nc(NC(=O)N/N=C/c3cn(Cc4ccc(Cl)cc4)c4ccccc34)sc2c1,,370 nM,2570 nM,2940 nM,,,,,,,
CCN(CC)Cc1ccc2nc(NC(=O)N/N=C/c3c[nH]c4ccccc34)sc2c1,12.1 µM and 4.92 µM,3140 nM,1900 nM,3300 nM,,,,,,,
CC1CCN(Cc2ccc3nc(NC(=O)N/N=C/c4cn(Cc5ccccc5Cl)c5ccccc45)sc3c2)CC1,1.57 µM and 5.89 µM,1080 nM,1360 nM,3330 nM,,,,,,,
CCN(CC)Cc1ccc2nc(NC(=O)N/N=C3\C(=O)Nc4ccc(OC(F)(F)F)cc43)sc2c1,1.9 µM and 5.72 µM,2110 nM,,1990 nM,,,,,,,
CC1CCN(Cc2ccc3nc(NC(=O)N/N=C/c4cn(Cc5ccc(Cl)cc5)c5ccccc45)sc3c2)CC1,0.75 µM and 6.43 µM,400 nM,2850 nM,2030 nM,,,,,,,
CN(C)Cc1ccc2nc(NC(=O)N/N=C/c3cn(Cc4ccccc4)c4ccccc34)sc2c1,,400 nM,1340 nM,2900 nM,,,,,,,
CCN(CC)Cc1ccc2nc(NC(=O)N/N=C/c3cn(Cc4ccc(Cl)cc4Cl)c4ccccc34)sc2c1,1.04 µM and 6.06 µM,1080 nM,3280 nM,1900 nM,,,,,,,
CC1CCN(Cc2ccc3nc(NC(=O)N/N=C/c4cn(Cc5ccccc5)c5ccccc45)sc3c2)CC1,2.05 µM and 5.72 µM,1910 nM,2850 nM,2340 nM,,,,,,,
CN(C)Cc1ccc2nc(NC(=O)N/N=C/c3cn(Cc4ccccc4Cl)c4ccccc34)sc2c1,,1600 nM,1180 nM,1080 nM,,,,,,,

SMILES,IC50 (HT-29 [1]; ht-29),IC50 [2],IC50 (MDA-MB-231),IC50 (A549),"IC50 (HT-29 [1]; Homo sapiens, HT-29, 72 h)",Activity (Caspase-3 (Homo sapiens)),inhibition [3],inhibition [4],inhibition [5],inhibition (Tubulin (Homo sapiens)),Activity (HT-29 [6])
CCN(CC)Cc1ccc2nc(NC(=O)N/N=C/c3cn(Cc4ccc(C(C)(C)C)cc4)c4ccccc34)sc2c1,,1670 nM,2120 nM,1710 nM,,,,,,,
CCN(CC)Cc1ccc2nc(NC(=O)N/N=C/c3cn(Cc4ccc(C)cc4)c4ccccc34)sc2c1,,320 nM,2010 nM,1510 nM,,,,,,,
CC1CCN(Cc2ccc3nc(NC(=O)N/N=C/c4cn(Cc5ccc(Cl)cc5Cl)c5ccccc45)sc3c2)CC1,2.12 µM and 5.62 µM,1660 nM,3140 nM,3640 nM,,,,,,,
CCN(CC)Cc1ccc2nc(NC(=O)N/N=C3\C(=O)Nc4ccc(F)cc43)sc2c1,1.55 µM and 5.81 µM,1060 nM,,2010 nM,,,,,,,
CN(C)Cc1ccc2nc(NC(=O)N/N=C/c3c[nH]c4ccccc34)sc2c1,5 µM,2550 nM,1190 nM,3300 nM,9.9 µM,,,,,,
CC1CCN(Cc2ccc3nc(NC(=O)N/N=C/c4c[nH]c5ccccc45)sc3c2)CC1,15.2 µM and 4.82 µM,4130 nM,2460 nM,3580 nM,,,,,,,
CCN(CC)Cc1ccc2nc(NC(=O)N/N=C/c3cn(Cc4cccc(Cl)c4)c4ccccc34)sc2c1,,220 nM,2050 nM,2410 nM,,,,,,,
C=CCc1cccc(/C=N/NC(=O)CN2CCN(Cc3ccccc3)CC2)c1O [PAC-1],,1250 nM,3200 nM,2510 nM,1.02 µM,100%,,,,,
CN(C)Cc1ccc2nc(NC(=O)N/N=C/c3cn(Cc4ccc(Cl)cc4)c4ccccc34)sc2c1,,290 nM,880 nM,840 nM,,70.9%,5.9%,4.1%,12.8%,26%,68.66%
CN(C)Cc1ccc2nc(NC(=O)N/N=C3\C(=O)Nc4ccc(Cl)cc43)sc2c1,2.57 µM and 5.59 µM,1170 nM,,3180 nM,,,,,,,
Cc1ccc(Cn2cc(/C=N/NC(=O)Nc3nc4ccc(CN5CCC(C)CC5)cc4s3)c3ccccc32)cc1,1.03 µM and 5.94 µM,410 nM,1140 nM,2180 nM,,,,,,,
CN(C)Cc1ccc2nc(NC(=O)N/N=C/c3cn(Cc4cccc(Cl)c4)c4ccccc34)sc2c1,,420 nM,1140 nM,1240 nM,,48.8%,,,,18%,
CN(C)Cc1ccc2nc(NC(=O)N/N=C/c3cn(Cc4ccc(Cl)c(Cl)c4)c4ccccc34)sc2c1,,1360 nM,1000 nM,940 nM,,,,,,,
CCN(CC)Cc1ccc2nc(NC(=O)N/N=C/c3cn(Cc4ccccc4Cl)c4ccccc34)sc2c1,,980 nM,900 nM,1390 nM,,,,,,,
CN(C)Cc1ccc2nc(NC(=O)N/N=C/c3cn(Cc4ccc(C(C)(C)C)cc4)c4ccccc34)sc2c1,,810 nM,2230 nM,1850 nM,,,,,,,
CC1CCN(Cc2ccc3nc(NC(=O)N/N=C4\C(=O)Nc5ccc(F)cc54)sc3c2)CC1,5.39 µM,1430 nM,,3010 nM,4.1 µM,,,,,,
